Experimental findings from ChEMBL document CHEMBL1124147 (J Med Chem, 1988) are described below.

Some results are limits rather than exact numbers.

One may read the IC50 as the midpoint of a concentration-inhibition curve. The low end stands for higher potency, the high end for lower potency. One may read the EC50 as the concentration that produces a half-maximal response. A higher EC50 goes with a less potent agent.

A short description of data set [1]: (§1) Muscarinic agonist index (Ki in [3H]QNB / Ki in [3H]-OXO-M) was determined. The format is functional.
Data set [2] deals with T1, Muscarinic acetylcholine receptor M2 (Rattus norvegicus, UniProt P10980).
T1 sequence (P10980 whole entry): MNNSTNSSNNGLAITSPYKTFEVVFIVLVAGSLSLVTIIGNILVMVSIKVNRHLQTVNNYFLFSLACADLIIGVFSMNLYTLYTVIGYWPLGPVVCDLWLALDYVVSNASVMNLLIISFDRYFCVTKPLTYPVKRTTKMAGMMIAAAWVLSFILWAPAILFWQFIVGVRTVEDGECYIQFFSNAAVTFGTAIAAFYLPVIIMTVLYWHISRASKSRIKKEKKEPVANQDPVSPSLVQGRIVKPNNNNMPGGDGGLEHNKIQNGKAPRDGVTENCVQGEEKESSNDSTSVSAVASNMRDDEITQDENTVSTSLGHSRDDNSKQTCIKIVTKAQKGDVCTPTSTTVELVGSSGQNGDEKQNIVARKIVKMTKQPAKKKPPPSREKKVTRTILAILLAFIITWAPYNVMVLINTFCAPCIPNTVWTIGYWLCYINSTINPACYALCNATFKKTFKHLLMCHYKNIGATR
The data set is described as follows: Inhibition of [3H]quinuclidinyl benzilate binding to Muscarinic acetylcholine receptor M2 of rat heart.

A short description of data set [3]: M-1 selectivity expressed as M-2/M-1 index (Ki in [3H]-QNB / Ki in [3H]PZ) was determined. The essentials: (§2)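 Ratio of Ki from [3H]QNB binding in rat heart to Ki from [3H]PZ binding in rat brain membranes. Ki = IC50/(1+[L]/Kd) in both. Heart assay: tissue homogenized with an ultraturrax, 4 mg tissue per assay, QNB Kd 9.1 ± 0.7 pM.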
For data set [4], the species on record is Cavia porcellus. The data set is described as follows: Compound was tested for the antagonistic activity on guinea pig ileum. It is filed as functional. Put shortly:
(§3)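 Isolated ileum preparation, with the agonist EC50 and the antagonist IC50 read from dose-response curves.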

The target of data set [5] is T2, Muscarinic acetylcholine receptor M1 (Rattus norvegicus, UniProt P08482).
T2 sequence (P08482 whole entry): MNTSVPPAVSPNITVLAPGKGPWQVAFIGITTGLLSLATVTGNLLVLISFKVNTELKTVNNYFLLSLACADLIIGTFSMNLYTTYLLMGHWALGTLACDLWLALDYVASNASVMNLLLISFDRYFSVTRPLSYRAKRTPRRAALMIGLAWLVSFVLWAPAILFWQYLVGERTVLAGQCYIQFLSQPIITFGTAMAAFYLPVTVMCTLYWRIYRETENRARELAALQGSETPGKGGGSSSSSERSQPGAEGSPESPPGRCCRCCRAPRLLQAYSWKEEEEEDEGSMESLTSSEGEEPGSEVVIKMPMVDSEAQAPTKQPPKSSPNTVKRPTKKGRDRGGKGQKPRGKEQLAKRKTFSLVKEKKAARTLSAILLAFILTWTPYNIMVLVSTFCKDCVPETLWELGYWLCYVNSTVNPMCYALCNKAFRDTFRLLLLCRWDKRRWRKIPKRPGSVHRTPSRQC
Kind of data set: Inhibition of [3H]pirenzepine binding to rat brain membrane Muscarinic acetylcholine receptor M1.

Data set [6] concerns the target Muscarinic acetylcholine receptor. Kind of data set: Inhibition of [3H]oxotremorine-M binding to rat brain membrane Muscarinic acetylcholine receptor.
Data set [7] addresses T1, Muscarinic acetylcholine receptor M2. Kind of data set: Inhibition of [3H]quinuclidinyl benzilate binding to Muscarinic acetylcholine receptor M2 in rat brain membrane. It is filed as cell membranes.
For data set [8], the species on record is Cavia porcellus. Kind of data set: Effective concentration of compound for the agonistic activity on guinea pig ileum. The format is functional. The essentials: as §3
Data set [9] concerns the target T1, Muscarinic acetylcholine receptor M2. Kind of data set: Compound was tested for the inhibition of [3H]quinuclidinyl benzilate binding to Muscarinic acetylcholine receptor M2 in rat brain membrane. The format is cell membranes.
Data set [10] in a line: as §1.
Data set [11] can be described thus: M-1 selectivity expressed as M-2/M-1 index (Ki in [3H]QNB / Ki in [3H]-PZ) was determined. It is filed as functional. Put shortly:
as §2

For data set [12], the species on record is Cavia porcellus. Kind of data set: Compound was tested for the agonistic activity on guinea pig ileum. It is filed as functional. Put shortly:
as §3

In the case of `COc1noc2c1C[S+](C)CC2.[I-]` (configuration not stated), the M-agonist index in data set [1] was found to be 307. Also, the IC50 in data set [2] was 1.6 µM; in the data set filed under Cavia porcellus [4] it was over 0.4 µM; in [5], 4.1 µM; in data set [6] it was 0.019 µM; in data set [7], 36 µM. Besides, the Ratio in data set [3] was 0.05. This compound also returned an EC50 in the data set filed under Cavia porcellus [8] of 0.84 µM.
In [1], `C#CCOc1noc2c1C[S+](C)CC2.[I-]` (configuration not stated) registered a M-agonist index of 128. Besides, the IC50 in [2] is 0.44 µM; in the data set filed under Cavia porcellus [4], over 0.2 µM; in data set [5], 0.25 µM; in data set [6] it was 0.0033 µM; in data set [7] it was 2.6 µM. In addition, the Ratio in data set [3] is 0.22. This compound had an EC50 in the data set listed under Cavia porcellus [8] of 0.56 µM.
In [1], `COC(=O)C1=CCC[S+](C)C1.[I-]` (configuration not stated) [SULFOARECOLINE IODIDE] came in with a M-agonist index of 3930. Also, the IC50 came out at 2.5 µM in data set [2], 2.6 µM in [5], 0.0014 µM in data set [6] and 34 µM in data set [7]. The Ratio in [3] turned out to be 0.12.
As to `Cn1oc2c(c1=O)CSCC2`, the IC50 was over 1000 µM in data set [2]; over 50 µM in the data set filed under Cavia porcellus [4]; over 1000 µM in data set [5]; over 1000 µM in data set [6]; over 1000 µM in [7]. Further, in the data set listed under Cavia porcellus [8], the EC50 is over 50 µM.
`Cn1oc2c(c1=O)C[S+](C)CC2.[I-]` (configuration not stated): in data set [1], the M-agonist index was 81. The IC50 is 10 µM in [2]; over 6 µM in the data set listed under Cavia porcellus [4]; 30 µM in [5]; 0.22 µM in data set [6]; 110 µM in data set [7]. In addition, in data set [3], the Ratio worked out at 0.04. The compound further showed an EC50 in the data set filed under Cavia porcellus [8] of 9.3 µM.
In data set [1], `CCOc1noc2c1C[S+](C)CC2.[I-]` (configuration not stated) yielded a M-agonist index of 3.3. Besides, the IC50 in data set [2] stood at 4.9 µM; in the data set listed under Cavia porcellus [4] it was 15 µM; in data set [5], 0.53 µM; in [9] it was 4.6 µM; in [6], 0.23 µM. Moreover, in data set [3], the Ratio was 1.2. In the data set listed under Cavia porcellus [8], the EC50 is over 50 µM.
`CC(C)Oc1noc2c1C[S+](C)CC2.[I-]` (configuration not stated) came in with a M-agonist index in [1] of 20. Besides, the IC50 is 1.8 µM in data set [2]; over 3 µM in the data set listed under Cavia porcellus [4]; 0.43 µM in [5]; 0.039 µM in data set [6]; 4.8 µM in [7]. In data set [3], the Ratio came to 0.53. For the same compound, the EC50 in the data set filed under Cavia porcellus [8] came out at 6.2 µM.
Consider `COc1noc2c1CSCC2`, for which the IC50 in data set [2] is over 1000 µM; in the data set filed under Cavia porcellus [4], over 50 µM; in data set [5] it was over 1000 µM; in data set [6], over 1000 µM; in data set [7] it was over 1000 µM. The EC50 in the data set listed under Cavia porcellus [8] is over 50 µM.
Compound `COc1noc2c1C[N+](C)(C)CC2.[I-]` yielded a M-agonist index in data set [1] of 279. The IC50 in data set [2] was 9.5 µM; in the data set filed under Cavia porcellus [4], over 3 µM; in [5], 2.8 µM; in [6], 0.043 µM; in data set [7], 74 µM. Further, in data set [3], the Ratio came to 0.42. Besides, the EC50 in the data set listed under Cavia porcellus [8] was 8.2 µM.
Take `COc1noc2c1CN(C)CC2`: the IC50 in data set [2] is 16 µM; in the data set filed under Cavia porcellus [4], over 0.2 µM; in [5], 6.4 µM; in [6] it was 0.028 µM; in data set [7] it was 38 µM. The compound also came in with a M-agonist index in data set [10] of 220. For the same compound, in data set [11], the Ratio came out at 0.31. The compound further registered an EC50 in the data set filed under Cavia porcellus [12] of 0.83 µM.
In data set [1], `CCOC(=O)C1=CCC[S+](C)C1.[Cl-]` (configuration not stated) yielded a M-agonist index of 387. Also, the IC50 in data set [2] came out at 3.9 µM; in data set [5], 0.4 µM; in data set [6] it was 0.0092 µM; in data set [7], 22 µM. In addition, in [3], the Ratio is 1.2.
Take `COC(=O)C1=CCCN(C)C1` [ARECOLINE]: the IC50 in the data set listed under Cavia porcellus [4] was over 1 µM. Besides, the EC50 in the data set filed under Cavia porcellus [8] was found to be 0.15 µM.
